Compound activity deposited in PubChem BioAssay by several laboratories.
Compounds with a hit are over-represented: about 4.7% of the library has one in this group of screens.
ADAM10 inh = human ADAM10 inhibitors, primary screen, biochemical, QFRET, HTS | Disintegrin and metalloproteinase domain-containing protein 10 (Homo sapiens), O14672 | recombinant ADAM10, EDANS/DABCYL FRET peptide cleavage, 3 h | inhibition, % at 7 µM | hit rate 0.62% among 370,000 | AID 720582, 2013;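 active = inhibition above a per-campaign cutoff equal to the mean of compounds falling between control-based bounds plus 3 SD, cut at about 20% in these data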
Target sequence (O14672 214-748 limits assumed): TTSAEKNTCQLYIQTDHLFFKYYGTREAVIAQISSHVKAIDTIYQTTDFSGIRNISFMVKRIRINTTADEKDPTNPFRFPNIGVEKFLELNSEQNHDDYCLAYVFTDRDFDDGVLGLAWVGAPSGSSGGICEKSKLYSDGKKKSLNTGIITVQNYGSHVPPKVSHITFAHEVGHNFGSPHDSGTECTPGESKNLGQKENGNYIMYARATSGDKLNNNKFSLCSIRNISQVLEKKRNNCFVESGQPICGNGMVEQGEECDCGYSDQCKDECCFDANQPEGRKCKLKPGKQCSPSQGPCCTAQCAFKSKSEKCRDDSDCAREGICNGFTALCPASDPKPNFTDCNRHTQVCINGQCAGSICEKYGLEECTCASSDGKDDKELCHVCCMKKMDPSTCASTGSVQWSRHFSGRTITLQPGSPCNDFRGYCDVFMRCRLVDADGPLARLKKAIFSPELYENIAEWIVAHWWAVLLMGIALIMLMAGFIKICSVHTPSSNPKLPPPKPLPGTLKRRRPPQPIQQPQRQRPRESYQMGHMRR
GRIN3A LBD mod = binders of NR3A ligand-binding domain, primary screen, biophysical, differential scanning fluorimetry, uHTS. Glutamate receptor ionotropic, NMDA 3A (GRIN3A) ligand-binding domain. NR3A LBD differential scanning fluorimetry, Tm shift; 0% = protein alone, 100% = glycine-bound protein. Tm shift relative to glycine control, % at 25 µM. hit rate 2.5% among 340,000. AID 1259313, 2017;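 active = melting temperature shift of at least 10% of the positive control shift, at one fixed dose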
MT1-MMP act inh = blockers of MT1-MMP proenzyme processing, primary screen, HT1080 RFP-PRO-GFP cells, GFP/RFP fluorescence | Matrix metalloproteinase-14 (Homo sapiens), P50281 | GFP/RFP ratio fluorescence, overnight; percent of plate control window, DMSO zero | GFP/RFP ratio change, % at 20 µM | hit rate 0.061% among 360,000 | AID 651647, 2012;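 active = GFP/RFP ratio change of at least 30% with cell ATP level not reduced by more than half and red fluorescence within 50% of control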
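Test system: HT1080 cells expressing an RFP-PRO-GFP fluorescent reporter construct / Compound dosing: single-point 20 µM compound, 1% DMSO / Schedule: cells overnight before dosing, compound overnight, 37 °C, 5% CO2 / Evaluation: GFP/RFP fluorescence ratio / Control set: DMSO and RFP-L50D-GFP cell wells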
MPTP inh = mitochondrial permeability transition pore inhibitors, primary screen, biochemical, isolated mouse mitochondria, absorbance. Ca2+ swelling absorbance, 30 min. inhibition, % at 10 µM. hit rate 1.4% among 360,000. AID 602449, 2012;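 active = inhibition of 50% or more, scaled per plate between neutral and stimulator controls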
SKN-1 block = suppressors of acrylamide-induced Pgst-4::GFP reporter in worms, primary screen, SKN-1 inhibitor project, whole organism, uHTS, GFP/RFP fluorescence ratio, strain VP596. C. elegans VP596 Pgst-4::GFP/RFP ratio, 24 h. inhibition, % at 21.8 µM. hit rate 0.49% among 360,000;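 active = interference check ratio from 0.5 to 1.5 plus GFP to RFP signal ratio inhibition reaching or exceeding a fixed threshold, cut at about 30% in these data, passing the limit was not always enough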
ADAM17 inh = ADAM17 inhibitors, primary screen, biochemical, QFRET | inhibition, % at 6.95 µM | recombinant ADAM17, EDANS/DABCYL FRET peptide cleavage | Disintegrin and metalloproteinase domain-containing protein 17 (Homo sapiens), P78536 | AID 720648, 2013 | hit rate 0.83% among 370,000;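 active = inhibition above the mean of compounds lying between control limits plus 3 SD, set per campaign, cut at about 8.5% in these data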
Of the large screens only hits and unclear results are named; the others gave an inactive call.

Cn1c(/C(C#N)=C(\O)c2cccc(F)c2)nc2ccccc21	none
CC(=O)c1cccc(NC(=O)N2CCCC2C(=O)Nc2c(C)cccc2C)c1 (centres undefined)	SKN-1 block 37
COc1ccc(NC(=O)Nc2ccc3[nH]ccc3c2)cc1	GRIN3A LBD mod 35
Cc1cccc(NC(=O)c2cc(-c3cc(Cl)ccc3O)n[nH]2)c1	GRIN3A LBD mod 36.0 (no result: ADAM10 inh, ADAM17 inh)
COc1cc(CCNC(=O)c2cnn3ccccc23)cc(OC)c1OC	GRIN3A LBD mod 22
Cc1ccc2c(c1)C(=O)CC(c1ccccc1)S2 (centres undefined)	GRIN3A LBD mod 13
Cc1c(C(=O)NN)[nH]c2ccc([N+](=O)[O-])cc12	none
CCc1ccc(N2CC34C=CC(O3)C(C(=O)OC)C4C2=O)cc1 (centres undefined)	none
N#C/C(=C/c1cccs1)c1nc2ccccc2[nH]1	GRIN3A LBD mod 15.4
CC(=O)NNc1nc(-c2ccc(NC(C)=O)cc2)cs1	none
O=[N+]([O-])c1cccc(/C=C/c2ccccn2)c1	SKN-1 block 35.8
Cc1ccc(OCc2nnc(SCC(=O)N3CCOCC3)n2C)cc1	GRIN3A LBD mod 16
COc1ccc(NC(=O)Nc2ccc(N(C)C)cc2)cc1	GRIN3A LBD mod 12
CN(C)c1ccc(C(O)c2cc3ccccc3s2)cc1 (centres undefined)	ADAM17 inh 10
O=C(O)CCNC(=S)Nc1cccc(F)c1	none
O=C(CSc1ccc(-c2nc3ccccc3[nH]2)cn1)Nc1ccc(S(=O)(=O)N2CCCC2)cc1	GRIN3A LBD mod 28.5
COc1cc(-c2ccc(Nc3ccccc3C(=O)O)c(OC)c2)ccc1Nc1ccccc1C(=O)O	GRIN3A LBD mod 38
O=C(NCc1ccccn1)Nc1cccc([N+](=O)[O-])c1	none
CN1CCN(S(=O)(=O)c2cccc(C(=O)N(C)Cc3cccs3)c2)CC1	none
COc1ccc(-c2c(-c3ccccc3OC)sc3ccccc23)cc1OC	none
Cn1c(CNc2ccc(Cl)cc2)nc2ccccc21	GRIN3A LBD mod 12
CCCCN1C(N)=NC[C@@H]1Cc1ccc(O)cc1	none
O=[N+]([O-])c1ccc2nc(-c3ccccc3)oc2c1	SKN-1 block 42.3
COc1cccc(C(NC(C)=O)c2nc(/C=C/c3ccccc3)cs2)c1 (centres undefined)	none (no result: GRIN3A LBD mod)
Cc1ccc(S(=O)(=O)N(Cc2ccc(F)cc2)Cc2ccco2)cc1	GRIN3A LBD mod 12.2
O=C(CNc1cccc(C(F)(F)F)c1)N/N=C/c1cn(-c2ccccc2)nc1-c1ccccc1	GRIN3A LBD mod 34
CCOc1ccc2nc(SCc3cccc(C)c3)nc(C)c2c1	GRIN3A LBD mod 15
COC(=O)c1cc(NC(=O)CC2SC(=Nc3ccccc3)N(CCc3c[nH]c4ccccc34)C2=O)cc(C(=O)OC)c1 (centres undefined)	GRIN3A LBD mod 23, SKN-1 block 36
Cc1cc(/C=C2\SC(=S)N(Cc3ccco3)C2=O)c(C)n1-c1cccnc1	none
S=C(NCc1ccccc1)C(=S)NCc1ccccc1	SKN-1 block 38
Cc1ccc(S(=O)(=O)Nc2nc(C)c(NC(=O)Nc3ccc(Cl)cc3Cl)s2)cc1	GRIN3A LBD mod 28
Cc1[nH]n(C(N)=S)c(=O)c1N=Nc1ccccc1C(F)(F)F	GRIN3A LBD mod 10.5
COc1ccc(CNCCNC(=O)c2nonc2N)cc1OC	none
c1ccc(CSc2nccc(-c3ccco3)n2)cc1	SKN-1 block 43
O=c1[nH]c(C(Cl)Cl)nc2sc3c(c12)CCN(Cc1ccccc1)C3	GRIN3A LBD mod 15
CC(OC(=O)C1=COCCO1)C(=O)NC1(C#N)CCCCC1 (centres undefined)	GRIN3A LBD mod 11
C(=Nc1ccc(Nc2ccccc2)cc1)c1ccc2ccccc2c1	MT1-MMP act inh 43.5 (no result: ADAM10 inh, ADAM17 inh)
CNS(=O)(=O)c1cccc(C(=O)OCC(=O)NCCCc2ccccc2)c1	none
Clc1ccc2nc(N3CCNCC3)nc(-c3ccccc3)c2c1	none
O=C(NCc1ccccc1Cl)c1cnccc1C(F)(F)F	GRIN3A LBD mod 12
COCCNC(=O)CSc1nc2cc3c(cc2c(=O)n1CCCC(=O)NCc1ccc(OC)cc1)OCO3	none
NS(=O)(=O)c1cccc(NC(=O)CCCNC(=O)c2ccc(Cl)cc2)c1	none
CC1CCCN(S(=O)(=O)c2ccc(NC(=O)CN3CCCCC3)cc2)C1 (centres undefined)	none
CN(C)CCCO[C@@H]1[C@H]2OC(C)(C)O[C@H]2O[C@@H]1[C@H](O)CO	SKN-1 block 43.6
c1ccc(Nc2ccccc2Nc2ccccn2)nc1	none
Nc1ncnc(Nc2ccc(F)cc2)n1	none
OC(CNCCc1ccccc1)COc1ccc(OCC(O)CNCCc2ccccc2)cc1 (centres undefined)	none
O=C1N(CC(=O)N2CCc3ccccc32)CCN1Cc1ccc(Cl)cc1	none
O=[N+]([O-])c1ccc(Cl)c2cccnc12	GRIN3A LBD mod 12
O=C(Nc1cccc([N+](=O)[O-])c1)C1CC(=O)N(C2CCCCC2)C1 (centres undefined)	GRIN3A LBD mod 14
COc1cccc(C(NC(C)=O)c2nc(-c3ccc(C)c(C)c3)cs2)c1 (centres undefined)	none (no result: GRIN3A LBD mod)
Cc1ccc(NC(=O)CSC(N)=O)cc1Cl	none
CCOC(=O)c1cnc2c(C)c(Cl)ccc2c1N1CCN(CC)CC1	none
O=[N+]([O-])c1ccc2nc(-c3ccccc3)[nH]c2c1	GRIN3A LBD mod 16.5
O=C(Nc1ccccc1)Nc1ncc(C(F)(F)F)cc1Cl	none (no result: GRIN3A LBD mod)
O=[N+]([O-])c1ccc(/C=N/N/C(=N/c2ccccn2)c2ccccn2)cc1	none
COc1ccc(O)c(-c2cc(-c3ccc(F)cc3)n[nH]2)c1	none
CCCc1[nH]c2ccc(C(=O)OC)cc2c1CCC	none
CCN(CC)S(=O)(=O)c1ccc2c(c1)nc(CCC(=O)O)n2CC	none
